Screening data deposited in PubChem by The Scripps Research Institute Molecular Screening Center.
Only some compounds are listed: those with a hit (about 4.2% of all), similar ones and a draw of the others.
OX1R antag-1: antagonists of human orexin 1 receptor (OX1R); O43613; OX1R-expressing cells, FRET antagonist read-out; inhibition, % at 6.6 µM; actives 1.8% (n = 330,000); AID 485270; in the data active means inhibition mostly above about 38%, no sharp cut-off; inactive means mostly below about 40%;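 further: 0% = agonist challenge alone and 100% = reference antagonist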
Target sequence (O43613 whole entry, looked up): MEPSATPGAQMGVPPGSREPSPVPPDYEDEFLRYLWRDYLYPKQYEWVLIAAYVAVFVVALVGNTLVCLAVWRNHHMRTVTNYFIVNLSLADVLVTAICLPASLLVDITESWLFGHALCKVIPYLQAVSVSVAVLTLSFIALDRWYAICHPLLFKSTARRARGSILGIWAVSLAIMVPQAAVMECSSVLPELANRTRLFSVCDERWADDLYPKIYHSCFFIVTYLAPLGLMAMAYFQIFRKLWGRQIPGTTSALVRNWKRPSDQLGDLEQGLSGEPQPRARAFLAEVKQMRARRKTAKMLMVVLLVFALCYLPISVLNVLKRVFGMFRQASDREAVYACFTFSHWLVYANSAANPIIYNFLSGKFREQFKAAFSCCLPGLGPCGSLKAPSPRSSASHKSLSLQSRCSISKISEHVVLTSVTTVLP
OX1R antag-2: blocks the human orexin 1 receptor; CHO/OX1R cells, Fluo-8 calcium fluorescence, orexin A; O43613; actives 0.43% (n = 330,000); inhibition, % at 5 µM;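 active means inhibition above its plate's threshold, mean inhibition of all tested compounds on the plate plus 3 SD, cut at about 37% in these data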;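 further: 0% = orexin A challenge wells and 100% = SB-334867-A antagonist wells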
TAAR1 agonist: human TAAR1 agonism; CHO RD-HGA16 TAAR1, Fluo-8 calcium fluorescence; vehicle wells 0%, saturating PEA agonist 100%; activation, % at 3 µM; actives 0.99% (n = 360,000); AID 624467;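 active means activation above the mean activation of all test compounds in the run plus 3 SD, cut at about 38% in these data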
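Test system: RD-HGA16 (CHO) cells co-expressing Gα16 and hTAAR1; dosing: one-point dosing at 3 µM (nominal); timing: 17-24 h seeding, 75 min 37 °C dye, 30 min RT; signal: kinetic Fluo-8 calcium fluorescence; read-out basis: % activation relative to PEA EC100 response; controls: DMSO and PEA EC100; replicates: n 1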
CHO parental Ca: signal in parental CHO cells, OX1R antagonist counter-screen | parental CHO-K1, ATP-induced calcium, Fluo-8 fluorescence | inhibition, % at 5.6 µM | actives 0.63% (n = 330,000);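 active means inhibition above that plate's mean sample inhibition plus 3 SD, cut at about 26% in these data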;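 further: 0% = ATP-challenged DMSO wells and 100% = DMSO wells without ATP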
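Test system: untransfected parental CHO cell line; also added: ATP stimulus; dosing: 5.6 µM, single dose; signal: calcium-sensitive Fluo-8 fluorescence; measure: percent inhibition of ATP-evoked calcium rise, normalized to controls; benchmarks: low control ATP plus DMSO, high control DMSO only; replication: one well per compound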
GalR3 antagonist: human GalR3 antagonism. O60755. HEK293 GalR3-CNG cAMP membrane potential fluorescence; galR3 body fused to GalR1 C-terminus. inhibition, % at 3 µM. actives 0.44% (n = 360,000). AID 651719;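 active means inhibition above the screen-wide average plus 3 SD, cut at about 13% in these data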;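 further: forskolin and galanin both at EC90 stimulate the cells; cAMP rise reported by CNG channel membrane potential dye signal; 0% = forskolin plus galanin with DMSO and 100% = forskolin alone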
Target sequence (O60755 1-299 limits assumed): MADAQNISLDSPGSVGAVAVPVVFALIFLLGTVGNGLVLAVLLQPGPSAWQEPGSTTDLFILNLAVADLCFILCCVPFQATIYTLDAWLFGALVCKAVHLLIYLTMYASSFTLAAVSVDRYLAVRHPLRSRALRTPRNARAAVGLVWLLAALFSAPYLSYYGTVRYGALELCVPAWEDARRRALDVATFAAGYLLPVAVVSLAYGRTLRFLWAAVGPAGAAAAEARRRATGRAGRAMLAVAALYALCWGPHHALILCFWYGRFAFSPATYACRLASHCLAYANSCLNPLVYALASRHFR
TAAR1 antag: antagonists of human TAAR1. Q96RJ0. CHO RD-HGA16 TAAR1, Fluo-8 calcium fluorescence, antagonist. inhibition, % at 3 µM. actives 1.5% (n = 360,000). AID 624466;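 active means inhibition above a per-plate cutoff, the mean inhibition of test compounds on that plate plus 3 SD, cut at about 49% in these data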;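 further: 0% = DMSO plus EC80 beta-PEA response and 100% = DMSO alone without agonist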
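Test system: RD-HGA16 CHO cells with stable hTAAR1 and Gα16 / Probe or stimulus: EC80 β-phenethylamine stimulus / Times: seeding 17-24 h prior, 75-min 37 °C, 30-min RT dye loading / Detection: Fluo-8 calcium-sensitive fluorescence / Read-out basis: % inhibition scaled between DMSO and EC80 PEA controls / Repeats: singlicate, one well per test compound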
TAAR1 ag confirm: human TAAR1 agonism, confirmed. CHO RD-HGA16 TAAR1, Fluo-8 calcium fluorescence; scaled: DMSO 0%, maximal phenethylamine 100%. actives 82% (n = 2,400). activation, % at 3 µM. shares compounds with TAAR1 agonist;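 active means activation above a cutoff set at the run's mean compound activation plus 3 SD, cut at about 39% in these data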
Ga16 ag counter: nonselective agonist in parental cells, TAAR1 agonist counter-screen | shares compounds with TAAR1 agonist | CHO-Ga16 parental, Fluo-8 calcium fluorescence; normalized to maximal ATP response, DMSO zero | activation, % at 3 µM | actives 50% (n = 2,400) | AID 651787;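 active means activation above the run cutoff, the mean activation over all tested wells plus 3 SD, cut at about 12% in these data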;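 further: 0% = DMSO wells and 100% = maximal ATP response on the peak over basal ratio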
TAAR1 desensitize: counter-screen for human TAAR1 agonists: agonists that desensitize TAAR1. shares compounds with TAAR1 agonist. AID 651951. actives 46% (n = 2,400). CHO RD-HGA16 hTAAR1, Fluo-8 calcium, beta-PEA response inhibition. inhibition, % at 3 µM;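 active means inhibition above the run cutoff, the mean inhibition of all test compounds plus 3 SD, cut at about 49% in these data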;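 further: beta-PEA stimulus applied at its EC80; loss of beta-PEA calcium signal after compound pretreatment read as receptor desensitization; 0% = DMSO with beta-PEA at EC80 and 100% = DMSO alone without agonist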
Ga16 antag count: counter-screen for TAAR1 agonists: nonselective Ga16 antagonists; shares compounds with TAAR1 agonist; CHO-Ga16 ATP-induced calcium, Fluo-8 fluorescence; inhibition, % at 3 µM; actives 39% (n = 2,400); AID 651952;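 active means inhibition above the plate's mean compound inhibition plus 3 SD, computed per plate, cut at about 22% in these data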;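 further: 0% = EC80 ATP with DMSO and 100% = DMSO wells without ATP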
* = called active by the depositor; / = not tested or not shown.

SMILES	OX1R antag-1	OX1R antag-2	TAAR1 agonist	CHO parental Ca	GalR3 antagonist	TAAR1 antag	TAAR1 ag confirm	Ga16 ag counter	TAAR1 desensitize	Ga16 antag count
COc1ccc(C2=NOC(C(=O)Nc3cccnc3)C2)cc1 (stereo not drawn)	4	-5	4	-3	3	-2	/	/	/	/
COc1cc(COc2ccc(-c3nnco3)cc2)ccc1OC(F)F	14	-13	48*	-9	-6	20	2	2	-1	6
c1ccc(COc2ccc(OCCCNC3CCCC3)cc2)cc1	14	-18	53*	2	-7	3	79*	24*	49*	20
COCC(C)N1C(=O)Cc2c1nc(N)c1c(N)nc(N3CCN(c4ccccc4F)CC3)c(C#N)c21 (stereo not drawn)	35	-5	52*	-16	1	49*	49*	25*	63*	45*
COc1ccc(NS(=O)(=O)c2ccc(-n3nnc4ccccc43)c([N+](=O)[O-])c2)cc1	12	-3	52*	-6	-4	32	72*	39*	50*	40*
CCOc1ccc(NC(=O)/C(=C\c2ccc(OC(C)=O)c(OC)c2)NC(C)=O)cc1	9	-11	-2	4	0	1	/	/	/	/
COc1ccccc1N=c1oc2cc(O)ccc2cc1C(=O)NCC1CCCO1 (stereo not drawn)	20	2	12	-4	-2	20	/	/	/	/
O=C(NCCc1ccccc1)c1ccc([N+](=O)[O-])cc1	21	-12	56*	-6	11	32	97*	5	57*	-4
NC(Cc1ccc(Cl)cc1)c1csc(Nc2nccc(C(F)(F)F)n2)n1 (stereo not drawn)	/	/	55*	/	2	38	88*	62*	74*	73*
O=C(NCc1ccccc1)C(=O)NCC1OCCCN1S(=O)(=O)c1cccs1 (stereo not drawn)	24	-15	6	-2	-3	-24	/	/	/	/
CC1Cc2ccccc2N1C(=O)CN1CCc2ccccc2C1 (stereo not drawn)	22	-19	72*	-11	-2	14	77*	3	45	20
Cc1ccccc1-n1nnnc1SCC(=O)c1c(N)n(C)c(=O)n(C)c1=O	14	1	93*	-11	-4	11	130*	87*	42	14
CCOc1ccc(NS(=O)(=O)c2ccc(C(=O)N3CCCC(C)C3)cc2)cc1 (stereo not drawn)	17	36*	114*	52*	-4	79*	121*	80*	84*	55*
O=[N+]([O-])c1ccc(Cl)c(S(=O)(=O)Nc2ccc3cn[nH]c3c2)c1	15	-3	0	-10	-6	-3	/	/	/	/
Cn1nnc(NC(=S)NC(=O)c2ccco2)n1	26	-6	0	-2	-3	9	/	/	/	/
O=C(COC(=O)c1cccc(S(=O)(=O)N2CCN(c3ccccc3)CC2)c1)NCc1ccco1	10	-1	7	-3	-1	13	/	/	/	/
CC(C)(C)NC(=O)CN(C(=O)CNS(=O)(=O)c1ccc(Cl)cc1)c1ccc2c(c1)OCCO2	24	-23	72*	-22	-1	6	100*	45*	25	8
COc1ccc(-c2cc(C(=O)N3CCCCCC3)c3ccccc3n2)cc1OC	/	/	10	/	-7	24	/	/	/	/
CC(C)(C)NC(=O)C1CCN(C(=O)c2ccc(Br)cc2)CC1	2	-13	4	-22	-3	26	/	/	/	/
COc1cc(CNCCc2ccccc2F)ccc1OCc1ccc(Cl)nc1	7	-22	73*	-12	-6	36	77*	10	57*	20
CCc1nc(N)nc(N)c1-c1ccc(NCCN)c([N+](=O)[O-])c1	/	/	13	/	-3	-4	/	/	/	/
O=C(c1cc(-c2ccccc2)on1)N1CCc2ccccc2C1	17	-9	48*	-10	-7	-1	12	3	2	11
Cc1ccc(NS(=O)(=O)c2ccc(C(=O)N3CCCCCC3)cc2)cc1	2	20	86*	-1	-4	29	80*	52*	43	39*
Cc1nc2ccccn2c1-c1csc(NCc2ccco2)n1	29	-12	4	0	-5	9	/	/	/	/
C#C[C@]1(O)CCC2C3CCC4=Cc5oncc5CC4(C)C3CCC21C (stereo partly drawn)	26	-17	62*	15	0	76*	60*	43*	54*	36*
SMILES	OX1R antag-1	OX1R antag-2	TAAR1 agonist	CHO parental Ca	GalR3 antagonist	TAAR1 antag	TAAR1 ag confirm	Ga16 ag counter	TAAR1 desensitize	Ga16 antag count
Cc1cc(C)nc(CC(N)=O)n1	0	8	0	10	-4	11	/	/	/	/
CCCC[C@H](CN(N=O)[C@@H](Cc1ccccc1)CN(C)N=O)N(CCc1ccccc1)N=O	16	-33	57*	-17	-6	24	64*	0	23	14
O=S(=O)(O)c1cc(O)c2c(O)c(N=Nc3cc(Cl)ccc3O)c(S(=O)(=O)O)cc2c1	42	-1	/	-9	/	/	/	/	/	/
CCCCOc1ccc(NC(=O)Cn2c(=O)ccc3c(C)cc(C)nc32)cc1	20	-36	6	-18	1	5	/	/	/	/
Cc1ccc(-c2nn(-c3ccccc3)cc2CSC(=N)N)cc1	14	4	76*	-2	4	10	84*	27*	47	25*
COc1ccc(CCNC(=O)CSCc2ccc(C)cc2)cc1OC	11	-18	2	-14	-2	6	/	/	/	/
N#C/C(=C\c1ccc(N2CCOCC2)o1)c1nc2ccccc2[nH]1	32	-3	92*	7	-1	27	76*	101*	58*	52*
COCCN1CCN(C(=O)C2CCC(=O)N(Cc3ccc(Cl)cc3)C2)CC1 (stereo not drawn)	2	-4	0	-12	-8	-10	/	/	/	/
